This is a sample that favours compounds with a hit; in the whole collection about 4.2% have one here.
OX1R antag-1 = OX1R (human) antagonism; AID 485270; inhibition, % at 6.6 µM; actives 1.8% (n = 330,000); OX1R-expressing cells, FRET antagonist read-out; in the data active means inhibition mostly above about 38%, no sharp cut-off; inactive means mostly below about 40%;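 further: 0% = agonist challenge alone and 100% = reference antagonist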
OX1R antag-2 = antagonists of human orexin 1 receptor; AID 434989; O43613; CHO/OX1R cells, Fluo-8 calcium fluorescence, orexin A; actives 0.43% (n = 330,000); inhibition, % at 5 µM;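 active means inhibition above its plate's threshold, mean inhibition of all tested compounds on the plate plus 3 SD, cut at about 37% in these data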;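 further: 0% = orexin A challenge wells and 100% = SB-334867-A antagonist wells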
TAAR1 ag = agonists of human TAAR1. actives 0.99% (n = 360,000). activation, % at 3 µM. AID 624467. CHO RD-HGA16 TAAR1, Fluo-8 calcium fluorescence; vehicle wells 0%, saturating PEA agonist 100%. Q96RJ0;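 active means activation above the mean activation of all test compounds in the run plus 3 SD, cut at about 38% in these data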
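Benchmarks: low control DMSO, high control PEA (EC100); System: CHO RD-HGA16 cells carrying human TAAR1 plus Gα16; Detection: Fluo-8 fluorescence, 5 s baseline then 140 s kinetic read; Schedule: 17-24 h plating, Fluo-8 75 min 37 °C, 30 min RT; Read-out basis: % activation from peak over basal fluorescence ratio, DMSO-to-PEA scaled.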
GalR3 antag = human GalR3 antagonism; AID 651719; HEK293 GalR3-CNG cAMP membrane potential fluorescence; galR3 body fused to GalR1 C-terminus; actives 0.44% (n = 360,000); O60755; inhibition, % at 3 µM;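 active means inhibition above the screen-wide average plus 3 SD, cut at about 13% in these data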;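 further: forskolin and galanin both at EC90 stimulate the cells; cAMP rise reported by CNG channel membrane potential dye signal; 0% = forskolin plus galanin with DMSO and 100% = forskolin alone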
Target sequence (O60755 1-299 limits assumed): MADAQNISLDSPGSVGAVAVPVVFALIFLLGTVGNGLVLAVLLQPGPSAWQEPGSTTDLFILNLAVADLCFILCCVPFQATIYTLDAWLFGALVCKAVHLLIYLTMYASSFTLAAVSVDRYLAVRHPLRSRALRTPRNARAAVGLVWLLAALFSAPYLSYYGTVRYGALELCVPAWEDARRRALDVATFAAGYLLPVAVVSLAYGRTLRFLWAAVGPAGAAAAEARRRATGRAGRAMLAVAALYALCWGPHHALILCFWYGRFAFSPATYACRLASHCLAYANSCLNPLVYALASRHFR
CHO parental Ca = counter-screen for OX1R antagonists: effect in parental CHO cells; parental CHO-K1, ATP-induced calcium, Fluo-8 fluorescence; inhibition, % at 5.6 µM; actives 0.63% (n = 330,000);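 active means inhibition above that plate's mean sample inhibition plus 3 SD, cut at about 26% in these data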;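 further: 0% = ATP-challenged DMSO wells and 100% = DMSO wells without ATP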
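material = parental CHO cells | also added = ATP as calcium-mobilizing challenge | dosing = single point at 5.6 µM | detection = intracellular calcium via Fluo-8 no-wash fluorescent dye | read-out = % inhibition | benchmarks = low control ATP plus DMSO, high control DMSO only | repeats = one well per compound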
TAAR1 antagonist = antagonists of human TAAR1; CHO RD-HGA16 TAAR1, Fluo-8 calcium fluorescence, antagonist; inhibition, % at 3 µM; actives 1.5% (n = 360,000); AID 624466;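 active means inhibition above a per-plate cutoff, the mean inhibition of test compounds on that plate plus 3 SD, cut at about 49% in these data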;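 further: 0% = DMSO plus EC80 beta-PEA response and 100% = DMSO alone without agonist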
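System: RD-HGA16 CHO cells with stable hTAAR1 and Gα16 | Probe or stimulus: EC80 β-phenethylamine stimulus | Dosing: 3 µM, single point | Times: Dye loading 75 min at 37 °C, then 30 min room temperature | Measured by: Fluo-8 calcium-sensitive fluorescence | Read-out basis: % inhibition of agonist calcium response | Replicates: n of 1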
Numbers without * were called inactive.

`Cc1cc(-c2ccc(N=Nc3c(S(=O)(=O)O)cc4cc(S(=O)(=O)O)cc(N)c4c3O)c(C)c2)ccc1N=Nc1c(S(=O)(=O)O)cc2cc(S(=O)(=O)O)cc(N)c2c1O` gave OX1R antag-1 active, OX1R antag-2 5 and CHO parental Ca -3.
O=C(CCNS(=O)(=O)c1cccc2nsnc12)NCc1ccccc1 was read as OX1R antag-1 77*, OX1R antag-2 -16, TAAR1 ag 4, GalR3 antag 6, CHO parental Ca -1 and TAAR1 antagonist -27.
`Cc1cc(NC(=O)c2cc3cccc([N+](=O)[O-])c3[nH]2)ccc1F` gave OX1R antag-1 46*, OX1R antag-2 6, TAAR1 ag 5, GalR3 antag 1, CHO parental Ca 5 and TAAR1 antagonist 7.
`CC(=O)N1c2ccc(S(=O)(=O)N(C)c3cc(C)ccc3C)cc2CC1C` (stereo unspecified) gave OX1R antag-1 8, OX1R antag-2 -40, TAAR1 ag 2, GalR3 antag -12, CHO parental Ca -12 and TAAR1 antagonist 14.
`Cc1ccc(OCC(=O)N/N=C\c2ccc(O)c([N+](=O)[O-])c2)c([N+](=O)[O-])c1` gave OX1R antag-1 33, OX1R antag-2 -21, TAAR1 ag 2, GalR3 antag -4, CHO parental Ca -1 and TAAR1 antagonist 9.
Cc1ccc(CCNC(=O)C2CCN(S(=O)(=O)c3cccc4cccnc34)CC2)cc1 was read as OX1R antag-1 20, OX1R antag-2 -14, TAAR1 ag 8, GalR3 antag 2, CHO parental Ca -1 and TAAR1 antagonist 29.
Screening O=C(NCc1ccccc1)C(c1ccco1)N(C(=O)c1ccccn1)c1ccccc1 (stereo unspecified) returned OX1R antag-1 19, OX1R antag-2 -6, TAAR1 ag -1, GalR3 antag -1, CHO parental Ca -17 and TAAR1 antagonist -10.
Cc1ccc2cc(/C=N/NC(=O)[C@H]3C[C@@H]3c3ccccc3)c(Cl)nc2c1 was read as OX1R antag-1 2, OX1R antag-2 -13, TAAR1 ag 4, GalR3 antag -3, CHO parental Ca -13 and TAAR1 antagonist -10.
`Cn1c(=O)[nH]c2c(nc(-c3ccc(Cl)cc3)n2C)c1=O` gave OX1R antag-1 -1, OX1R antag-2 -20, TAAR1 ag -1, GalR3 antag -11, CHO parental Ca -7 and TAAR1 antagonist -11.
O=C(O)Cn1c(SCCOc2ccccc2)nc2ccccc21 was read as OX1R antag-1 43*, OX1R antag-2 8, TAAR1 ag 20, GalR3 antag -5, CHO parental Ca -11 and TAAR1 antagonist -1.
For C=CCNC(=O)O/N=C/c1csc([N+](=O)[O-])c1 the results were OX1R antag-1 42*, OX1R antag-2 -4, TAAR1 ag 0, GalR3 antag -6, CHO parental Ca -12 and TAAR1 antagonist -1.
Cc1cc(NC(=O)NCc2ccccc2)c(=O)n(Cc2ccc(F)cc2)c1 was read as OX1R antag-1 20, OX1R antag-2 -22, TAAR1 ag -2, GalR3 antag -10, CHO parental Ca -9 and TAAR1 antagonist -12.
`COc1ccc(N2C(=O)C(Cl)=C(Nc3ccccc3O)C2=O)cc1` gave OX1R antag-1 30, OX1R antag-2 -14, TAAR1 ag 11, GalR3 antag -2, CHO parental Ca -1 and TAAR1 antagonist 49*.
`CCC(CC)c1nnc(NC(=O)CN2C(=O)C3C4C=CC(C4)C3C2=O)s1` (stereo unspecified) gave OX1R antag-1 11, OX1R antag-2 -23, TAAR1 ag 7, GalR3 antag 3, CHO parental Ca -8 and TAAR1 antagonist 0.
For Nc1nc(NCc2ccc(Cl)cc2)nc(NCCO)c1[N+](=O)[O-] the results were OX1R antag-1 20, OX1R antag-2 -30, TAAR1 ag 45*, GalR3 antag 8, CHO parental Ca -25 and TAAR1 antagonist -30.
Screening COc1ccccc1Nc1nn2c(=O)c3ccc(C(=O)N4CCCC(C)C4)cc3nc2s1 (stereo unspecified) returned OX1R antag-1 23, OX1R antag-2 -10, TAAR1 ag 6, GalR3 antag -10, CHO parental Ca -3 and TAAR1 antagonist 50*.

Screening data (PubChem BioAssay)
